For experiment [1], the species on record is Rattus norvegicus. The experiment can be described thus: Induction of behavioral syndrome(FT: forepaw treading) by the compound in reserpine pretreated rats at a dose of 16; FT mean score. The class given is functional. In outline: (§1)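 Male Wistar rats (260–300 g) were given reserpine 1 mg/kg sc in saline 18 h before testing. Test compound was then given alone ip as a 1% Tween 80 suspension (2 mL/kg). FBP and FT were each scored 0–3 and summed (maximum 15). n=6 per group; mean ± SEM; Newman–Keuls test.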

For experiment [2], the species on record is Rattus norvegicus. The experiment can be described thus: Dose Inducing behavioral syndrome(FT: forepaw treading) by the compound in reserpine pretreated rats. The format is functional. The gist of the method: (§2)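 Male Wistar rats (260–300 g), groups of 6, given reserpine 1 mg/kg sc 18 h before test. Compounds given ip as 1% Tween 80 suspension. FBP and FT rated 0–3 in 45-s sessions every 3 min, starting 3 min after dosing. Score summed over 5 periods (max 15 per symptom). Mean ± SEM; Newman–Keuls test.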

For experiment [3], the species on record is Rattus norvegicus. Kind of experiment: Induction of behavioral syndrome(FT: forepaw treading) by the compound in reserpine pretreated rats at a dose of 8; FT mean score. The format is functional. In outline: as §1
For experiment [4], the species on record is Rattus norvegicus. Kind of experiment: Effect on 8-OH-DAPT- induced behavioral syndrome(FBP: flat body posture) by the compound in reserpine pretreated rats at a dose of 32; FBP mean score. The format is functional. In outline: (§3)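 Reserpinized male Wistar rats (reserpine 1 mg/kg sc, 18 h before), groups of 6. Compound given ip in 1% Tween 80 60 min before 8-OH-DPAT 5 mg/kg sc. FBP/FT rated 0–3 at 3, 6, 9, 12 and 15 min after agonist, summed (max 15). Mean ± SEM; Newman–Keuls test; ED50 with range.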

For experiment [5], the species on record is Rattus norvegicus. Kind of experiment: Induction of behavioral syndrome(FT: forepaw treading) by the compound in reserpine pretreated rats at a dose of 32; FT mean score. The format is functional. The gist of the method:
as §1

In experiment [6] the test system is Rattus norvegicus. Kind of experiment: Induction of LLR(lower lip retraction) by the compound in rats at a dose of 2 mg/kg; LLR score. The class given is functional. The gist of the method: (§4)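 Male Wistar rats, groups of 6, given compound alone ip as 1% Tween 80 suspension. Lower incisor visibility scored 0/0.5/1 at 15, 30 and 45 min after dosing, summed (max 3 per rat). Mean ± SEM versus vehicle, Newman–Keuls test; ED50 with range.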

Experiment [7] has as its target T1, 5-hydroxytryptamine receptor 1A (Rattus norvegicus, UniProt P19327).
T1 sequence (P19327 whole entry): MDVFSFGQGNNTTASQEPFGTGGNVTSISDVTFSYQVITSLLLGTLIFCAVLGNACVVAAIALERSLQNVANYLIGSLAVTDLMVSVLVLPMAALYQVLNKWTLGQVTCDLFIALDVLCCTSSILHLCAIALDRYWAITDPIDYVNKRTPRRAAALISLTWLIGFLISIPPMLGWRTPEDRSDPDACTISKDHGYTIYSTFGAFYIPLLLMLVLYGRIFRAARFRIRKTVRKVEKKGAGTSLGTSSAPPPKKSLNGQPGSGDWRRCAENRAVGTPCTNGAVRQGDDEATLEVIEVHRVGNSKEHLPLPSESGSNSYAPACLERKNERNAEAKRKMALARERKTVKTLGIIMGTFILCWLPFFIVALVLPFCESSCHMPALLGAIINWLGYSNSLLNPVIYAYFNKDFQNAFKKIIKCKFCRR
Kind of experiment: Ability to displace [3H]8-OH-DPAT from 5-hydroxytryptamine 1A receptor. In outline:
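Rat hippocampal membranes, [3H]8-OH-DPAT radioligand. Ki from at least three competition experiments, each with 10–14 drug concentrations run in triplicate. Ki calculated with the Cheng–Prusoff equation.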

Experiment [8] is filed under the species Rattus norvegicus. The experiment can be described thus: Effective dose of the required to induce LLR(lower lip retraction). The format is functional. In outline:
as §4

The species named for experiment [9] is Rattus norvegicus. The experiment can be described thus: Effect on 8-OH-DAPT- induced behavioral syndrome(FT: forepaw treading) by the compound in reserpine pretreated rats at a dose of 8; FT mean score. The format is functional. In outline: as §3
The species named for experiment [10] is Rattus norvegicus. The experiment can be described thus: Induction of behavioral syndrome(FBP: flat body posture) by the compound in reserpine pretreated rats at a dose of 8; FBP mean score. The class given is functional. The gist of the method:
as §1

In experiment [11] the test system is Rattus norvegicus. The experiment can be described thus: Induction of LLR(lower lip retraction) by the compound in rats at a dose of 4 mg/kg; LLR score. The class given is functional. The gist of the method: as §4
The species named for experiment [12] is Rattus norvegicus. The experiment can be described thus: Effect on 8-OH-DAPT- induced behavioral syndrome(FBP: flat body posture) by the compound in reserpine pretreated rats at a dose of 16; FBP mean score. The class given is functional. In outline:
as §3

For experiment [13], the species on record is Rattus norvegicus. Kind of experiment: Effect on 8-OH-DAPT- induced behavioral syndrome(FBP: flat body posture) by the compound in reserpine pretreated rats at a dose of 8; FBP mean score. The format is functional. In outline:
as §3

The species named for experiment [14] is Rattus norvegicus. Kind of experiment: Effect on 8-OH-DAPT- induced behavioral syndrome(FT: forepaw treading) by the compound in reserpine pretreated rats at a dose of 16; FT mean score. The format is functional. The gist of the method: as §3
For experiment [15], the species on record is Rattus norvegicus. Kind of experiment: Induction of behavioral syndrome(FBP: flat body posture) by the compound in reserpine pretreated rats at a dose of 32; FBP mean score. The class given is functional. In outline: as §1
For experiment [16], the species on record is Rattus norvegicus. Kind of experiment: Effect on 8-OH-DAPT- induced behavioral syndrome(FT: forepaw treading) by the compound in reserpine pretreated rats at a dose of 32; FT mean score. The class given is functional. In outline: as §3
The species entered for experiment [17] is Rattus norvegicus. The experiment can be described thus: Dose Inducing behavioral syndrome(FBP: flat body posture) by the compound in reserpine pretreated rats. The format is functional. In outline:
as §2

The species named for experiment [18] is Rattus norvegicus. The experiment can be described thus: Induction of behavioral syndrome(FBP: flat body posture) by the compound in reserpine pretreated rats at a dose of 16; FBP mean score. The format is functional. In outline: as §2
The subject of experiment [19] is Rattus norvegicus. The experiment can be described thus: Induction of LLR(lower lip retraction) by the compound in rats at a dose of 8 mg/kg; LLR score. The format is functional. In outline: as §4

Bounds are passed on as bounds.

As for `O=C1[C@H]2CCCC[C@H]2C(=O)N1CCCCN1CCc2ccccc2C1`, the FT mean score is given as 0.2 in the experiment listed under Rattus norvegicus [1]; 0.1 in the experiment listed under Rattus norvegicus [3]; 0.2 in the experiment listed under Rattus norvegicus [5]; 9.8 in the experiment listed under Rattus norvegicus [9]; 7.7 in the experiment listed under Rattus norvegicus [14]; 6 in the experiment listed under Rattus norvegicus [16]. The figures for the ED50 in the experiment listed under Rattus norvegicus [2], in the experiment listed under Rattus norvegicus [8] and in the experiment listed under Rattus norvegicus [17] were 17 mg/kg, 3.9 mg/kg and more than 32 mg/kg, respectively. Also, the FBP mean score in the experiment filed under Rattus norvegicus [4] turned out to be 11.7; in the experiment listed under Rattus norvegicus [10] it was 0.1; in the experiment filed under Rattus norvegicus [12] it was 13.3; in the experiment listed under Rattus norvegicus [13], 14.6; in the experiment listed under Rattus norvegicus [15] it was 3.7; in the experiment filed under Rattus norvegicus [18] it was 2.3. The LLR score with Rattus norvegicus [6] stood at 1; in the experiment on Rattus norvegicus [11] it was 1.9; with Rattus norvegicus [19] it was 2.5. The affinity in experiment [7], expressed as Ki, was 50 nM.

Values taken from ChEMBL document CHEMBL1132488, “On the bioactive conformation of NAN-190 (1) and MP3022 (2), 5-HT(1A) receptor antagonists” (J Med Chem, 1999).
